Data published in ChEMBL document CHEMBL1165950, “Design and synthesis of new potent anticancer pyrazoles with high FLT3 kinase inhibitory selectivity” (Bioorg Med Chem, 2010).

Tests used:
Assay type in all cases: functional
Conditions in all cases: read-out: Activity
MCF7 = experiment: Cytotoxicity against human MCF7 cells assessed as cell growth at 10 uM
Summary of the method: (§1)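 NCI-60 screen: cells grown in RPMI 1640 with 5% FBS and 2 mM L-glutamine, plated at 5000–40,000 cells/well according to doubling time, and preincubated 24 h at 37 °C, 5% CO2. The single 10 µM dose (DMSO stock) was added, then incubated 48 h. Cells were TCA-fixed and stained with 0.4% SRB, read at 515 nm, and growth % calculated against time-zero and control plates.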

[1] = Cytotoxicity against human […] cells assessed as cell growth at 10 uM; summary of the method: as §1
HOP-92 = experiment: Cytotoxicity against human HOP92 cells assessed as cell growth at 10 uM
Summary of the method: (§2)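 Single-dose NCI-60 screen at 10 µM. Cells were grown in RPMI 1640 with 5% FBS and 2 mM L-glutamine, then treated for 48 h at 37 °C. Protein was measured by SRB staining with absorbance at 515 nm. Percentage growth was recorded, and inhibition percentage was calculated as 100 minus growth percentage.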

A549 = experiment: Cytotoxicity against human A549 cells assessed as cell growth at 10 uM; summary of the method: as §2
NCI-H226 = experiment: Cytotoxicity against human NCI-H226 cells assessed as cell growth at 10 uM; summary of the method: as §1
SK-OV-3 = experiment: Cytotoxicity against human SKOV3 cells assessed as cell growth at 10 uM; summary of the method: as §1
Malme-3M = experiment: Cytotoxicity against human MALME-3M cells assessed as cell growth at 10 uM; summary of the method: as §1
EKVX = experiment: Cytotoxicity against human EKVX cells assessed as cell growth at 10 uM; summary of the method: as §2
SW-620 = experiment: Cytotoxicity against human SW620 cells assessed as cell growth at 10 uM; summary of the method: as §1
SF-295 = experiment: Cytotoxicity against human SF295 cells assessed as cell growth at 10 uM; summary of the method: as §1
NCI-H322M = experiment: Cytotoxicity against human NCI-H322M cells assessed as cell growth at 10 uM; summary of the method: as §1
HT-29 = experiment: Cytotoxicity against human HT-29 cells assessed as cell growth at 10 uM; summary of the method: as §2
KM12 = experiment: Cytotoxicity against human KM12 cells assessed as cell growth at 10 uM; summary of the method: as §1
MDA-MB-231 = experiment: Cytotoxicity against human MDA-MB-231 cells assessed as cell growth at 10 uM; summary of the method: as §1
HCT-116 = experiment: Cytotoxicity against human HCT116 cells assessed as cell growth at 10 uM; summary of the method: as §2
SK-MEL-2 = experiment: Cytotoxicity against human SK-MEL-2 cells assessed as cell growth at 10 uM; summary of the method: as §1
CCRF-CEM = experiment: Cytotoxicity against human CCRF-CEM cells assessed as cell growth at 10 uM; summary of the method: as §2
HOP-62 = experiment: Cytotoxicity against human HOP62 cells assessed as cell growth at 10 uM; summary of the method: as §2
HL-60(TB) = experiment: Cytotoxicity against human HL-60(TB) cells assessed as cell growth at 10 uM
Summary of the method: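 NCI 60-cell panel screen at a single concentration of 10 µM. Cells are grown in RPMI 1640 with 5% FBS and 2 mM L-glutamine and read by SRB protein staining at 515 nm. Percent growth is measured relative to time-zero and untreated controls; inhibition % is 100 minus growth %.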

SNB-75 = experiment: Cytotoxicity against human SNB75 cells assessed as cell growth at 10 uM; summary of the method: as §1
TK-10 = experiment: Cytotoxicity against human TK10 cells assessed as cell growth at 10 uM; summary of the method: as §1
UACC-62 = experiment: Cytotoxicity against human UACC62 cells assessed as cell growth at 10 uM; summary of the method: as §1
MDA-MB-468 = experiment: Cytotoxicity against human MDA-MB-468 cells assessed as cell growth at 10 uM; summary of the method: as §1
SK-MEL-5 = experiment: Cytotoxicity against human SK-MEL-5 cells assessed as cell growth at 10 uM; summary of the method: as §1
HCC 2998 = experiment: Cytotoxicity against human HCC2998 cells assessed as cell growth at 10 uM; summary of the method: as §2
NCI-H23 = experiment: Cytotoxicity against human NCI-H23 cells assessed as cell growth at 10 uM; summary of the method: as §1
U-251 = experiment: Cytotoxicity against human U251 cells assessed as cell growth at 10 uM; summary of the method: as §1
SR = experiment: Cytotoxicity against human SR cells assessed as cell growth at 10 uM; summary of the method: as §1
CAKI-1 = experiment: Cytotoxicity against human Caki1 cells assessed as cell growth at 10 uM; summary of the method: as §2
BT-549 = experiment: Cytotoxicity against human BT549 cells assessed as cell growth at 10 uM; summary of the method: as §2
HCT-15 = experiment: Cytotoxicity against human HCT15 cells assessed as cell growth at 10 uM; summary of the method: as §2

COc1cc(C)cc(-c2nn(CC#N)cc2-c2ccnc(-c3ccc(C#N)cc3)c2)c1
growth at 10 µM (MCF7): 43.3%
growth at 10 µM [1]: 89.7%
growth at 10 µM (HOP-92): 75.3%
growth at 10 µM (A549): 83.6%
growth at 10 µM (NCI-H226): 78.8%
growth at 10 µM (SK-OV-3): 90.3%
growth at 10 µM (Malme-3M): 111%
growth at 10 µM (EKVX): 92%
growth at 10 µM (SW-620): 101%
growth at 10 µM (SF-295): 102%
growth at 10 µM (NCI-H322M): 91.3%
growth at 10 µM (HT-29): 85.2%
growth at 10 µM (KM12): 102%
growth at 10 µM (MDA-MB-231): 80.8%
growth at 10 µM (HCT-116): 80.3%
growth at 10 µM (SK-MEL-2): 89.9%
growth at 10 µM (CCRF-CEM): 85.6%
growth at 10 µM (HOP-62): 96.5%
growth at 10 µM (HL-60(TB)): 93.6%
growth at 10 µM (SNB-75): 57.4%
growth at 10 µM (TK-10): 84.7%
growth at 10 µM (UACC-62): 59.4%
growth at 10 µM (MDA-MB-468): 42.9%
growth at 10 µM (SK-MEL-5): 63.4%
growth at 10 µM (HCC 2998): 89.3%
growth at 10 µM (NCI-H23): 83.1%
growth at 10 µM (U-251): 91.2%
growth at 10 µM (SR): 106%
growth at 10 µM (CAKI-1): 82.2%
growth at 10 µM (BT-549): 99.3%
growth at 10 µM (HCT-15): 75.9%
